S100A4 MyoIIA = inhibitors of S100A4-myosin IIA peptide binding, primary screen, biochemical, fluorescence polarization, TAMRA-MyoIIA peptide; inhibition, % at 10.7 µM; 0.14% of 360,000 active;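 active = mean inhibition of at least 70% across replicates, with every replicate also reaching that level; inconclusive = mean inhibition reaches 70% but some replicates fall short; inactive = mean inhibition below 70%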
Target sequence (P26447 whole entry, looked up): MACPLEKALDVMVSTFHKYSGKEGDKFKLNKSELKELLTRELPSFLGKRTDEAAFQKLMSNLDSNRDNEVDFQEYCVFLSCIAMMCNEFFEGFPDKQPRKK
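incubation = readout 5 min after mixing, signal stable up to 60 min | system = S100A4 monomer protein | buffer or medium = HEPES pH 7.2 with CaCl2, KCl, NaCl, DTT, Triton | benchmarks = neutral control DMSO, positive control TFP | also added = fluorescent myosin IIA peptide, 5 nM | compound dosing = one concentration per compound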
RAD52 anneal inh = RAD52 DNA annealing inhibitors, primary screen, biochemical, FRET, single point, set 2; recombinant RAD52 DNA annealing, FRET fluorescence; DNA repair protein RAD52 homolog (Homo sapiens), P43351; 0.46% of 360,000 active; inhibition, % at 18.7 µM;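 active = every replicate showing at least 50% inhibition; inconclusive = mean inhibition at least 50% but not in every replicate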
Target sequence (P43351 whole entry, looked up): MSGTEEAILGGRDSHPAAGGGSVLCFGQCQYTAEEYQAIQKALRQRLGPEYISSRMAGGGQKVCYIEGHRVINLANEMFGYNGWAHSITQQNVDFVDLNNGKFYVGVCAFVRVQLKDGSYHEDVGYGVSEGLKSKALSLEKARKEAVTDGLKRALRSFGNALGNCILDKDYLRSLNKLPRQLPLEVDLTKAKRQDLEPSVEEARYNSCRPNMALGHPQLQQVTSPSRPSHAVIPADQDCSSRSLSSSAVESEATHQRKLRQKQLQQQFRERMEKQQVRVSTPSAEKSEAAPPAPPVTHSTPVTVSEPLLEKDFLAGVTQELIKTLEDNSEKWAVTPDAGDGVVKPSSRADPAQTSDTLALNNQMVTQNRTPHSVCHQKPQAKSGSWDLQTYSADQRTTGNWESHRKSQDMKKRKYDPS
dFosB act = activators of delta FosB homodimer, primary screen, biochemical, fluorescence polarization, TAMRA-CDK5 oligo, single point. purified delta FosB; percent of positive-control signal above neutral wells. activation, % at 25 µM. 0.99% of 340,000 active. AID 493131, 2011;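 active = mean activation above about 17%, with every replicate also reaching it, limit read from the data, passing the limit was not always enough; inconclusive = only one of the two conditions met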
MLL AF4-AF9 inh = inhibitors of AF4 peptide binding to AF9, primary screen, biochemical, AlphaScreen, biotin-AF4 peptide, FLAG-AF9, single point; 0.47% of 350,000 active; inhibition, % at 10 µM; Protein AF-9 (Homo sapiens), P42568; AID 651704, 2012;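 active = every replicate reaching a set inhibition limit, whatever the replicate mean, cut at about 25% in these data; inconclusive = mean inhibition reaches that limit but some replicates miss it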
RAD54 inh = inhibitors of human RAD54 branch migration, primary screen, biochemical, fluorescence, single point | inhibition, % at 10.4 µM | RAD54 Holliday junction branch migration, FAM/BHQ fluorescence | AID 602329, 2012 | DNA repair and recombination protein RAD54-like (Homo sapiens), Q92698 | 0.14% of 360,000 active;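 active = mean normalized replicate activity at least 40 and at least half of replicates scoring 40 or more; inconclusive = only one of the two criteria met; inactive = mean below 40 and under half of replicates reaching 40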;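 also: inhibitors cause a drop in the FAM fluorescence signal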
Of the large screens only hits and unclear results are named; the others gave an inactive call. This is a sample that favours compounds with a hit; in the whole collection about 1.5% have one here.

C[C@@H]1CN([C@@H](C)CO)C(=O)c2cc(NC(=O)Nc3ccc(F)cc3)ccc2O[C@@H](C)CCCCO[C@@H]1CN(C)C(=O)Cc1ccccc1	none (no result: dFosB act)
Cc1ccccc1NC(=O)Cn1cnc2c(oc3ccccc32)c1=O	none (no result: S100A4 MyoIIA, RAD52 anneal inh, MLL AF4-AF9 inh)
Cc1cccn2c(=O)c3cc(C(=O)NCC4CCCO4)c(=N)n(CC4CCCO4)c3nc12 (stereo unspecified)	none
CN1OC[C@@H]2CN(Cc3ccc4c(c3)OCO4)[C@H](c3ccc(N4CCCCC4)cc3)C[C@@H]21	MLL AF4-AF9 inh 33 (no result: dFosB act)
CO[C@@H]1CN(C)C(=O)c2cc(NC(C)=O)ccc2OC[C@H](C)N(Cc2cncnc2)C[C@H]1C	S100A4 MyoIIA 76 (no result: dFosB act, RAD54 inh)
COc1ccc(C#Cc2ccc([C@H]3[C@@H](CO)N4CCCCN(C(=O)Nc5ccccc5)C[C@@H]34)cc2)cc1	none (no result: dFosB act)
CCN(CC)CC(=O)Nc1ccc(-c2nc3cc(NC(=O)CN(CC)CC)ccc3o2)cc1	none (no result: S100A4 MyoIIA, RAD52 anneal inh, MLL AF4-AF9 inh)
C[C@H](CO)N1C[C@H](C)[C@@H](CN(C)Cc2ccc(-c3ccccc3)cc2)Oc2ccc(NC(=O)NC3CCCCC3)cc2C1=O	RAD52 anneal inh 89 (no result: dFosB act)
COCC(=O)N1CC2(C1)CN(Cc1ccccc1Cl)[C@@H](CO)c1c2c2ccc(OC)cc2n1C	none (no result: dFosB act, RAD54 inh)
Cc1ccc(N(C)c2nc(N)nc(N)c2N=O)cc1	S100A4 MyoIIA 191 (no result: dFosB act, RAD54 inh)
COc1ccc(C(=O)Nc2nnc(CC(=O)N/N=C/c3ccc(O)cc3O)s2)cc1	dFosB act 36 (no result: RAD54 inh)
CC(=O)NC[C@H]1[C@H](c2ccc(C3=CCCCC3)cc2)[C@H](CO)N1C(=O)NC(C)C	none (no result: S100A4 MyoIIA, RAD52 anneal inh, dFosB act, MLL AF4-AF9 inh)
C[C@H]1CN([C@@H](C)CO)C(=O)c2cccc(N(C)C)c2O[C@@H]1CN(C)C(=O)Nc1cccc2ccccc12	none (no result: dFosB act)
C[C@H]1CCCCO[C@H](CN(C)Cc2ccncc2)[C@@H](C)CN([C@@H](C)CO)C(=O)c2cc(NS(=O)(=O)c3cn(C)cn3)ccc2O1	none (no result: dFosB act)
COc1ccc2c3c(n(C)c2c1)[C@@H](CO)NCC31CN(Cc2ccccc2Cl)C1	MLL AF4-AF9 inh 39 (no result: dFosB act, RAD54 inh)
CC(C)NC(=O)N[C@@H]1CC[C@H](CC(=O)O)O[C@@H]1CO	none (no result: dFosB act)
O=C(/C=C/c1ccccc1)Nc1ccc2c(c1)C(=O)NC2=O	MLL AF4-AF9 inh 50
Cc1noc(C)c1NC(=O)Nc1cccc2c1O[C@@H](CN(C)C(=O)NC1CCCCC1)[C@H](C)CN([C@H](C)CO)C2=O	none (no result: dFosB act)
CC(C)NC(=O)N(C)C[C@H]1OCCCC[C@@H](C)Oc2ccc(NC(=O)c3ccncc3)cc2C(=O)N([C@@H](C)CO)C[C@@H]1C	none (no result: dFosB act)
Cc1cc2cc(CNC(=O)Nc3cccc(Cl)c3)ccc2n1C	S100A4 MyoIIA 78, dFosB act inconclusive
C[C@@H]1CN([C@H](C)CO)C(=O)c2cc(NS(=O)(=O)c3cn(C)cn3)ccc2O[C@@H]1CN(C)Cc1ccc(-c2ccccc2)cc1	none (no result: dFosB act)
CO[C@@H]1CN(C)C(=O)c2cc(NC(=O)C3CC3)ccc2OC[C@@H](C)N(Cc2cc(F)ccc2F)C[C@H]1C	none (no result: dFosB act)
COCCOC(=O)c1c(N)n(CCCN2CCOCC2)c2nc3ccccc3nc12	none (no result: RAD54 inh)
O=C(NNC(=O)c1ccc(Br)s1)c1csc(N2CCOCC2)n1	dFosB act 61
Cc1ccccc1NC(=O)COC(=O)CNC(=O)c1sc2ccccc2c1Cl	none (no result: RAD54 inh)
CCC(=O)Nc1ccc2c(c1)OC[C@H](C)N(Cc1ccccc1C(=O)O)C[C@H](C)[C@@H](OC)CN(C)C2=O	S100A4 MyoIIA 90 (no result: dFosB act, RAD54 inh)
O=C(N[C@H]1CC[C@H](CC(=O)N2CCN(c3ccccc3)CC2)O[C@@H]1CO)c1ccncc1	none (no result: dFosB act)
O=C(c1cccnc1)N1CC(=O)N2[C@H](C1)[C@H](c1ccc(-c3ccc(F)cc3)cc1)[C@@H]2CO	MLL AF4-AF9 inh 31.2 (no result: dFosB act, RAD54 inh)
NC(=O)c1cc(Cl)cn(-c2ccccc2)c1=O	MLL AF4-AF9 inh 50
COc1ccccc1S(=O)(=O)N[C@H]1CC[C@H](CCn2cc(C3CCCCC3)nn2)O[C@@H]1CO	none (no result: dFosB act)
COc1ccc(CNC(=O)C[C@@H]2CC[C@H]3[C@@H](COc4ccc(NC(=O)C(C)C)cc4C(=O)N3C)O2)cc1	none (no result: dFosB act)
Cc1ccc(Nc2cc(C)c3c(O)cccc3n2)cc1C	dFosB act 39
COc1ccc2c3c([nH]c2c1)[C@@H](CO)N(C(=O)CN(C)C)CC31CN(Cc2ccncc2)C1	none (no result: S100A4 MyoIIA, RAD52 anneal inh, dFosB act, RAD54 inh)
C#CCOCCOCCOCCNc1nc(N2CCN(C(=O)C([C@@H](C)O)n3cc([C@@H](N)CCCCN)nn3)CC2)nc(N2CCN(C(=O)[C@H](CCC(=O)O)n3cc([C@@H](N)CCCCN)nn3)CC2)n1 (stereo partly specified)	none
Cc1cccc(-c2ccc([C@H]3[C@H]4CN(C(=O)c5cccnc5)CC(=O)N4[C@H]3CO)cc2)c1	MLL AF4-AF9 inh 35.7 (no result: dFosB act, RAD54 inh)
CCn1cc(/C=C(\NC(=O)c2cc(OC)c(OC)c(OC)c2)C(=O)NCCCN2CCOCC2)c2ccccc21	MLL AF4-AF9 inh 25 (no result: RAD54 inh)
COc1cc(/C=N/NC(=O)c2ccc(COc3ccccc3Cl)o2)cc(Br)c1O	dFosB act 34 (no result: S100A4 MyoIIA, RAD52 anneal inh, MLL AF4-AF9 inh, RAD54 inh)
O=C(C[C@H]1CC[C@H](NC(=O)CC2CC2)[C@@H](CO)O1)NCc1ccc(Cl)cc1	none (no result: dFosB act)
COc1ccc2c3c(n(C)c2c1)[C@@H](CO)NCC31CN(CC2CC2)C1	RAD52 anneal inh 56 (no result: dFosB act, RAD54 inh)
COc1ccc2c3c(n(C)c2c1)[C@H](CO)NCC31CCN(CC2CC2)CC1	RAD52 anneal inh 63 (no result: dFosB act, RAD54 inh)
O=C(c1ccc(NC2=NC3CS(=O)(=O)CC3S2)cc1)N1CCN(c2ccc(F)cc2)CC1 (stereo unspecified)	none
CN1CCN(c2nc(-c3ccc(C(C)(C)C)cc3)nc3ccccc23)CC1	none
CC(=O)N1CCC(C(=O)NCCOc2cccc(C)c2)CC1	MLL AF4-AF9 inh 26
CN(C)CCCNc1ccc(-c2cc(Nc3cccc(Cl)c3)ncn2)cn1	dFosB act 39
CC(=O)N1CCc2c(sc(NC(=O)C3CC3)c2-c2nc3ccccc3s2)C1	none
C[C@@H]1CN([C@@H](C)CO)C(=O)c2cc(NC(=O)Cc3cn(C)c4ccccc34)ccc2O[C@@H]1CN(C)C(=O)NC1CCCCC1	none (no result: dFosB act)
C[C@H]1CN([C@@H](C)CO)C(=O)Cc2cc(NC(=O)C3CC3)ccc2O[C@H]1CN(C)C(=O)NC1CCCCC1	none (no result: dFosB act)
COc1ccc(NC(=O)N(C)C[C@H]2Oc3c(NC(=O)NC4CCCCC4)cccc3C(=O)N([C@H](C)CO)C[C@H]2C)cc1	S100A4 MyoIIA 88 (no result: dFosB act)
C[C@H](CO)N1C[C@H](C)[C@H](CN(C)C(=O)Nc2ccc3c(c2)OCO3)Oc2ccc(NC(=O)CCCCCC(=O)Nc3ccccc3N)cc2C1=O	none (no result: dFosB act, RAD54 inh)
C1=C2C[N+]3(CCCC3)CC2Cc2ccc3ccccc3c21 (stereo unspecified)	RAD54 inh 54 (no result: MLL AF4-AF9 inh)

Assay outcomes as filed in PubChem.
